Rin1 Abl inh: inhibitors of Rin1-Abl protein binding, primary screen, biochemical, TR-FRET; actives 0.4% (n = 360,000); Tyrosine-protein kinase ABL1 (Homo sapiens) + Ras and Rab interactor 1 (Homo sapiens), …; inhibition, % at 7.35 µM; in the data active means inhibition above about 5%, passing the limit was not always enough
Target sequence (P00519 whole entry, looked up): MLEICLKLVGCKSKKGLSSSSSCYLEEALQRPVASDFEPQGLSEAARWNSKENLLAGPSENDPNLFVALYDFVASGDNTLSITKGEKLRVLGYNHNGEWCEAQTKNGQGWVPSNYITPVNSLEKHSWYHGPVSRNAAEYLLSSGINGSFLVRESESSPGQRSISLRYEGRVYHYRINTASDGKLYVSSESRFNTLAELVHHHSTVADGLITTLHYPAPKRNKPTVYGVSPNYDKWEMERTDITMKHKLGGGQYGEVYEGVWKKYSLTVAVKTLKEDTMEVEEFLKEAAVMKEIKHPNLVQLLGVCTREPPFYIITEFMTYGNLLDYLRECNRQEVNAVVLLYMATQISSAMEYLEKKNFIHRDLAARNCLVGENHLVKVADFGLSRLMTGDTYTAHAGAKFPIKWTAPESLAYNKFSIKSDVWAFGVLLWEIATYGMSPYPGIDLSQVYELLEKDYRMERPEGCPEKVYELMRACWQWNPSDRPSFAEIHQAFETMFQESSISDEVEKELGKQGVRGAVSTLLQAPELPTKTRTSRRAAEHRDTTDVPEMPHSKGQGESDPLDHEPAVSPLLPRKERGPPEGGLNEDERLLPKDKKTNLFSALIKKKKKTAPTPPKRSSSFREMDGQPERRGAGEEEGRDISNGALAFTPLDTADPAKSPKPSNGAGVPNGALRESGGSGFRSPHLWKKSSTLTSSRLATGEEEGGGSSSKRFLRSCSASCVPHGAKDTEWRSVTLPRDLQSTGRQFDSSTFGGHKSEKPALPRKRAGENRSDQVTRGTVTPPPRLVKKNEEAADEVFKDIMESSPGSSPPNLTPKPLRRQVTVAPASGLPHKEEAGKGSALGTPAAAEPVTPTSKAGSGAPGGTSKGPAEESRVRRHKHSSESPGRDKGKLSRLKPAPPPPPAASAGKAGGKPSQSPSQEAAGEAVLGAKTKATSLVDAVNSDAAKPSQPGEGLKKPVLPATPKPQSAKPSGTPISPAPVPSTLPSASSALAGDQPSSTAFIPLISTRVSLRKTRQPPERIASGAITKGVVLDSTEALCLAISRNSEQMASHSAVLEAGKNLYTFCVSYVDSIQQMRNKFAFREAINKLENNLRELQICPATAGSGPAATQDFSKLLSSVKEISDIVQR
Target sequence (Q13671 whole entry, looked up): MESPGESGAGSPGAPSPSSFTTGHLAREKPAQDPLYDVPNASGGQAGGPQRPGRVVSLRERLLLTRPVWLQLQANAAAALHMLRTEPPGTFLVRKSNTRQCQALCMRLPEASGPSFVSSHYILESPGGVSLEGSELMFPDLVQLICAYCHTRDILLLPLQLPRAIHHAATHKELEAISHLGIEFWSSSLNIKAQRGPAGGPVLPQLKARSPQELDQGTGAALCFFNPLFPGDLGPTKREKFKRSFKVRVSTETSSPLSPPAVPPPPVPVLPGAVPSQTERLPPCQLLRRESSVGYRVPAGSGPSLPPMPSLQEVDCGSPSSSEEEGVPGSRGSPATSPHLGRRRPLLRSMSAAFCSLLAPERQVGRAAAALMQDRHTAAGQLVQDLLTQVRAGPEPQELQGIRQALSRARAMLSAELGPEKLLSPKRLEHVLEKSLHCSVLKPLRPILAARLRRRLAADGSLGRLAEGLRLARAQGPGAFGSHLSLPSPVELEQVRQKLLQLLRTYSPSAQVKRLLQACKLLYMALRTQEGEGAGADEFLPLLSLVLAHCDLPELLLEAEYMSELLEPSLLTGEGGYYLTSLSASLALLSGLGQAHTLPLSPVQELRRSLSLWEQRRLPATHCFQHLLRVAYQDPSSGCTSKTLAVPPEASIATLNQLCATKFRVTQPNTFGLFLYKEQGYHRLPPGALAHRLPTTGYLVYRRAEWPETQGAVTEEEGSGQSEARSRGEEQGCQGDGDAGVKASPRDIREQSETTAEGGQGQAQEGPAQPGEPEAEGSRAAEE
T cell modulator: modulators of CD8 T cell-vesicle binding, primary screen, mouse 2C CD8+ T cells, flow cytometry | 2C CD8+ T cell-vesicle binding; active compounds read low | response (vesicle binding), % at 7 µM | actives 0.068% (n = 330,000) | AID 2052, 2009;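 active means response, share of CD8 T cells binding vesicles, and their 90th percentile fluorescence all below set limits, cut at about 80% in these data, passing the limit was not always enough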;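 further: values below 100% mean blocked vesicle binding to the CD8+ T cells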
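Assay system: 2C TCR transgenic mouse naive CD8+ T cells, MACS-purified | Read-out: CD8+ gate FL2 mean fluorescence as % of same-row positive control | Signal: High-throughput flow cytometry with anti-B7-1 and anti-CD8 staining | Timing: Binding step 1.5 h, 37 °C, antibody labelling 20 min, ice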
Rce1 inhib: yeast Rce1p protease inhibitors, primary screen, biochemical, fluorescence, cell-free homogeneous. yeast membranes, quenched prenylated peptide cleavage fluorescence. calls only. actives 0.27% (n = 290,000). AID 2563, 2010;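 active means fall in fluorescence gain of 50% or more versus controls, with final raw signal at or below 3038400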;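 further: plate controls were neutral control wells for no effect and wells lacking membranes for full effect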
Myeloid diff MLP: induction of myeloid progenitor differentiation, primary screen, cell-based, flow cytometry, MLPCN library | ER-HoxA9 myeloid progenitors, lysozyme-GFP differentiation | calls only at 10 µM | actives 1% (n = 360,000) | AID 624256, 2012;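 active means normalized GFP-positive differentiation at or above the plate's own cutoff, the solvent-only control mean plus 3 SD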;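 further: cells exposed to compound for four days before flow analysis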
SKN-1 inh: suppressors of acrylamide-induced Pgst-4::GFP reporter in worms, primary screen, SKN-1 inhibitor project, whole organism, uHTS, GFP/RFP fluorescence ratio, strain VP596; C. elegans VP596 Pgst-4::GFP/RFP ratio, 24 h; inhibition, % at 21.8 µM; actives 0.49% (n = 360,000); AID 624304, 2012;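 active means interference check ratio from 0.5 to 1.5 plus GFP to RFP signal ratio inhibition reaching or exceeding a fixed threshold, cut at about 30% in these data, passing the limit was not always enough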
GRK2 inh: compounds blocking aptamer binding on GRK2 – biochemical, human GRK2, bead flow cytometry, HTS, primary screen | AID 488847, 2010 | inhibition of aptamer binding, % at 10 µM | FAM-aptamer displacement from GRK2 | actives 0.59% (n = 330,000);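 active means inhibition of aptamer binding above 40%, roughly 3 SD of noise, on plates passing a quality check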;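 further: median bead fluorescence of bound FAM aptamer so fluorescent compounds give negative values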
Active calls of the source: *; i = inactive; ? = inconclusive; . = no result shown; + = active, no number. Rows were chosen to be rich in hits. Some 2.6% of all compounds tested hit in one or more screens of this group.

SMILES	Rin1 Abl inh	T cell modulator	Rce1 inhib	Myeloid diff MLP	SKN-1 inh	GRK2 inh
CSc1ccc(CN(C)C(=O)c2cc(=O)c3ccccc3o2)cc1	3	i	i	+	-9	1
CC(=O)Nc1ccc(C(=O)COC(=O)CCc2ccccc2)c(F)c1	0	374	.	i	-2	2
CCCCCN(C(=O)CCC(=O)OCc1ccccc1C(F)(F)F)c1c(N)n(CCCC)c(=O)[nH]c1=O	-1	378	i	i	-10	47*
O=C(CSc1nc2ccccc2c2nc3ccccc3n12)NCc1ccco1	-10	i	i	i	48*	2
S=C(Nc1ccccc1)N1CCN(C2CCCCC2)CC1	2	216	i	+	-13	0
COc1cc(-c2nc3ccccn3c2NCC2CCCO2)ccc1O (centres undefined)	-4	331	+	i	7	2
C=C1C(=O)[C@]23C[C@H]1CCC2[C@]1(C)C(=O)CC[C@@](C)(C(=O)O)C1C[C@@H]3O (some centres undefined)	5	.	.	+	6	.
COCCCn1c(=O)c2ccccc2n(Cc2cccc(C)c2)c1=O	1	200	i	i	40*	0
CN(C)c1cccc(CNC(=O)c2ccc3nc([C@H]4C[C@H](O)[C@@H](CO)O4)[nH]c3c2)c1	-3	.	.	i	7	.
Cc1nc(-c2c(C(=O)NNC(=O)Nc3c(C)cccc3C)noc2C)cs1	1	199	i	i	12	0
O=C(c1ccc(Cn2cnnn2)cc1)N1CCCC(Nc2ccc(F)cc2)C1 (centres undefined)	4	300	+	i	1	0
COC(=O)c1c(C)[nH]c(C(=O)CC#N)c1C	3	i	i	+	5	1
COc1cccc(CC(=O)Nc2nc(-c3ccc(F)c(F)c3)cs2)c1	2	521	i	?	8	0
COc1cccc(-c2ccc(C3=CC(=O)CC(C)(C)C3=O)cc2)c1OC	1	.	.	i	12	.
O=C(Cc1cccc2ccccc12)NN=Cc1ccc2c(c1)CCC2	-1	.	.	i	-3	.
O=C(Nc1cccc(-c2nnc(-c3ccco3)o2)c1)C(c1ccccc1)c1ccccc1	2	410	i	i	21	1
CNC(=O)c1cccc(NC(=O)c2ccccc2OCc2ccccc2)c1	-2	276	i	i	14	0
O=C(O)CSc1nnc(COc2ccc(Br)cc2)n1-c1ccccc1	0	212	i	i	-14	0
Cn1c(=O)c2c(nc(NCc3ccco3)n2C)n(C)c1=O	-2	369	i	i	-8	6
C/C(=N\NC(=O)c1ccc([N+](=O)[O-])cc1)c1c(O)cc(C)oc1=O	3	350	i	i	-3	8
CSc1ccc(S(=O)(=O)N2CCC(C(=O)Nc3ccc(NC(C)=O)cc3)CC2)cc1	-2	242	i	i	-13	0
CN(C)S(=O)(=O)c1cccc(NC(=O)c2ccc(S(=O)(=O)N3CCCCC3)cc2)c1	-1	173	.	i	7	0
CCOc1ccc(N=Nc2c(=O)[nH]n3c(C)cc(C)nc23)cc1	-14	i	i	i	45*	2
COCCC(=O)Nc1ccc2c(c1)CN(C(=O)c1ccc(CSC)o1)CC2	-1	132	i	i	-6	0
Cc1cccc(C)c1N1C(=O)c2ccccc2NC(=O)C1C(=O)Nc1ccc(N2CCOCC2)cc1 (centres undefined)	.	.	.	i	-1	.
Oc1ccc(/C=N/n2cc(-c3ccccc3)[nH]c2=S)cc1	3	210	+	i	3	3
S=C(Nc1ccccc1)N1CCCCCC1	2	i	i	i	8	0
O=C1CCC(=O)N1OCCCCOc1ccccc1	0	515	i	i	14	42*
CN(C)c1ccc(/C=C2\CCC/C(=C\c3ccccc3)C2=O)cc1	-1	509	i	+	24	1
Cc1ccc(NC(=S)N/N=C2\CCCCC2C)cc1 (centres undefined)	0	740	i	+	1	0
